In ChEMBL document CHEMBL1129338, “Inhibitors of acyl-CoA:cholesterol O-acyltransferase. synthesis and pharmacological activity of (+/-)-2-dodecyl-alpha-phenyl-N-(2,4,6-trimethoxyphenyl)-2H-tetrazole-5- acetamide and structurally related tetrazole amide derivatives” (J Med Chem, 1996):

Columns and labels:
[1] = test system: Oryctolagus cuniculus; experiment: Dose response in cholesterol fed rabbit after oral administration; type: functional
Outline: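 Cholesterol-fed rabbit model with oral dosing across a dose series, 8 animals per dose. Plasma cholesterol reduction was averaged at each dose. ED50, the dose lowering plasma total cholesterol 50%, was calculated from these mean responses with the median-effect equation.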

[2] = test system: Rattus norvegicus; experiment: Effective dose to lower nonHDL-C in a cholesterol fed rat model in vivo; type: functional
[3] = molecular target: T1, Acyl-CoA:cholesterol acyltransferase (Oryctolagus cuniculus) (UniProt Q95214); conditions: at 25 mg/kg
T1 sequence (whole entry): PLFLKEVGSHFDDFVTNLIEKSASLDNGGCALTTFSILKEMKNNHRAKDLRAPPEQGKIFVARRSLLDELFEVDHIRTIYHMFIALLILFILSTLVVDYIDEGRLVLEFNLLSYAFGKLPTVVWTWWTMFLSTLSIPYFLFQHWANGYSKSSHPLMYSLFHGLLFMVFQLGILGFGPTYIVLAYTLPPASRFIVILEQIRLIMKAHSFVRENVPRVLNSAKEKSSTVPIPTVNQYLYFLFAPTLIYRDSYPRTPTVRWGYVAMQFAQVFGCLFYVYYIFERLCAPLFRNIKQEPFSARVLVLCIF

[4] = test system: Oryctolagus cuniculus; experiment: Change in total cholesterol(TC) versus progression control (PC) with out drug intervention in chronic cholesterol-fed rabbit model at a dose of 25 mg/kg; type: functional
Outline: (§1)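 Male New Zealand rabbits (1-1.5 kg) were meal-fed 50 g/day of chow with 0.5% cholesterol, 3% coconut oil and 3% peanut oil. After 1 week, compound was added to the diet for 2 weeks at 5 or 25 mg/kg. Plasma total cholesterol came from cardiac blood of fasted animals after nitrogen asphyxiation. It was compared with cholesterol-fed progression controls or with T0, the start of drug intervention, when plasma cholesterol was taken 24 h after the drug meal.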

[5] = test system: Oryctolagus cuniculus; experiment: Change in total cholesterol(TC) versus progression control (PC) with out drug intervention in chronic cholesterol-fed rabbit model at a dose of 5 mg/kg; type: functional; outline: as §1
[6] = test system: Oryctolagus cuniculus; experiment: Change in total cholesterol(TC) versus (T0)- at which drug intervention begins at a dose of 5 mg/kg in chronic cholesterol-fed rabbit model; type: functional; outline: as §1
[7] = molecular target: T1, Acyl-CoA:cholesterol acyltransferase (Oryctolagus cuniculus); conditions: 25 mg/kg
[8] = molecular target: T2, Sterol O-acyltransferase 1 (Mus musculus) (UniProt Q61263); experiment: In vitro inhibitory activity against acyl coenzyme A:cholesterol acyltransferase 1 in cell culture assay using murine IC-21 macrophages at 0.1 uM
T2 sequence (whole entry): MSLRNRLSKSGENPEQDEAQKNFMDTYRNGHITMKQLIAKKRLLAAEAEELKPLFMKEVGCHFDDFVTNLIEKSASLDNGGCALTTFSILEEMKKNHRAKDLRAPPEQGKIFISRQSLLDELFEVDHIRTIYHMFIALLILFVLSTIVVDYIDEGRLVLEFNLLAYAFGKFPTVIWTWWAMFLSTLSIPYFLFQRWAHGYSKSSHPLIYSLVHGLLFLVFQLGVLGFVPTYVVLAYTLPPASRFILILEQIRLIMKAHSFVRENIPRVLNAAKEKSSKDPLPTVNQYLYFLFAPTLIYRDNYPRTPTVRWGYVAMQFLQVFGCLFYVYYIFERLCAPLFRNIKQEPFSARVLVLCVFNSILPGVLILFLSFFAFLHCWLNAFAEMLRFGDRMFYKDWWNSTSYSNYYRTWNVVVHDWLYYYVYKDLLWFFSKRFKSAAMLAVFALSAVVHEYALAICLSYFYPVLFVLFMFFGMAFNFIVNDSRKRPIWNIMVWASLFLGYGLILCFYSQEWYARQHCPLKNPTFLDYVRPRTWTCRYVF
Outline: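 IC-21 mouse macrophages were preincubated 16 h in serum-free DMEM with 20 µM albumin and phosphatidylserine/cholesterol vesicles. The vesicles were sonicated in 150 mM NaCl, 5 mM MOPS, 1 mM EDTA, pH 7.4, and filter-sterilized. Medium was then replaced with serum-free DMEM containing the compound in DMSO at 0.1 µM. Percent inhibition was read, with cell protein measured by the Lowry method.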

[9] = test system: Oryctolagus cuniculus; experiment: % change in total cholesterol(TC) versus progression control (PC) with out drug intervention in chronic cholesterol-fed rabbit model at a dose of 5 mg/kg; type: functional; outline: as §1
[10] = test system: Oryctolagus cuniculus; experiment: Oral bioactivity expressed as %inhibition after 4 hours of drug administration (dose 25 mg/kg) in rabbit bioassay; type: functional
Outline: (§2)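 Plasma was taken before dosing and at 1, 2 and 4 h. Plasma (0.2 mL) was hexane-extracted, dried and redissolved in chloroform/methanol 2:1. It was then tested for ACAT inhibition in the liver microsomal assay alongside spiked standards and a 2.5 µM CI-976 reference.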

[11] = molecular target: T3, Acyl-CoA:cholesterol acyltransferase (Oryctolagus cuniculus, UniProt Q95214); experiment: Inhibitory concentration against Acyl coenzyme A:cholesterol acyltransferase 1 from rabbit intestine
T3 sequence (Q95214 whole entry): T1 sequence (whole entry)

[12] = molecular target: T4, Sterol O-acyltransferase 1 (Rattus norvegicus, UniProt O70536); experiment: In vitro inhibitory activity against acyl coenzyme A:cholesterol acyltransferase 1 of liver microsomes isolated from cholesterol-fed rats.
T4 sequence (O70536 whole entry): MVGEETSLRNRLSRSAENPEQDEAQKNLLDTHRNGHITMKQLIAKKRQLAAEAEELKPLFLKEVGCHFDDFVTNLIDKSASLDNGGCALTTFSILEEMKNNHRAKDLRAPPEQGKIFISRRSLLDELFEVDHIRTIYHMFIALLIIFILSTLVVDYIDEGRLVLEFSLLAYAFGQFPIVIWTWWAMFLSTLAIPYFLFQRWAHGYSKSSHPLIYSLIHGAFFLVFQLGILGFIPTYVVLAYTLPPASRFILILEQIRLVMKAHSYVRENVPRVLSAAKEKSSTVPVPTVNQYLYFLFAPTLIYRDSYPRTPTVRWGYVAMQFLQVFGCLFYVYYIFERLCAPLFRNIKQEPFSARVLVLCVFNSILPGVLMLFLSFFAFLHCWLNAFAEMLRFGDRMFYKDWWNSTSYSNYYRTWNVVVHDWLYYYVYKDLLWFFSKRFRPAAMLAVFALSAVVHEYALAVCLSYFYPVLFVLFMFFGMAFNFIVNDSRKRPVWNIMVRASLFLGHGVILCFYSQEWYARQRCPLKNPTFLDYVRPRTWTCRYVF
Outline: (§3)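 ACAT inhibition was measured in hepatic microsomes isolated from cholesterol-fed rats. Each determination was run in triplicate, and IC50 was reported.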

[13] = test system: Acyl-CoA:cholesterol acyltransferase (Rattus norvegicus); experiment: Ability to reduce cholesterol absorption, i.e. the appearance of lymph cholesteryl ester at a dose of 10 mg/kg
[14] = test system: Rattus norvegicus; experiment: Percent change in High Density Lipoproteins (HDL) in Chronic Cholesterol -Fed rat model at a dose 30 mg/kg; type: functional
Outline: (§4)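 Rats ate a high-fat, high-cholesterol diet for 14 days. During the second week they received the test compound daily by gavage at 30 mg/kg, in a carboxymethylcellulose/Tween-20 aqueous vehicle. Plasma lipids (total cholesterol, HDL-C, non-HDL-C) were read as percent change.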

[15] = test system: Rattus norvegicus; experiment: Percent change in non High Density Lipoproteins (HDL) in Chronic Cholesterol -Fed rat model at a dose 30 mg/kg
[16] = test system: Oryctolagus cuniculus; experiment: % change in total cholesterol(TC) versus progression control (PC) with out drug intervention in chronic cholesterol-fed rabbit model at a dose of 25 mg/kg; type: functional; outline: as §1
[17] = test system: Oryctolagus cuniculus; experiment: Percent change in total cholesterol(TC) versus (T0)- at which drug intervention begins at a dose of 25 mg/kg in the chronic cholesterol-fed rabbit model; type: functional; outline: as §1
[18] = test system: Rattus norvegicus; experiment: % change in total cholesterol in Chronic Cholesterol-Fed rat model at dose 30 mg/kg; type: functional; outline: as §4
[19] = test system: Rattus norvegicus; experiment: Percent change in total cholesterol (TC) in cholic acid (0.5%)-, cholesterol (1.5%) -, and peanut oil (5.5%)- fed rats at a dose 30 mg/kg.; type: functional
[20] = test system: Oryctolagus cuniculus; experiment: Oral bioactivity expressed as %inhibition after 4 hours of drug administration (dose 50 mg/kg) in rabbit bioassay; type: functional; outline: as §2
[21] = molecular target: T4, Sterol O-acyltransferase 1; experiment: Inhibitory concentration against Acyl coenzyme A:cholesterol acyltransferase 1 from rat liver; outline: as §3
[22] = molecular target: Sterol O-acyltransferase 1 (Mus musculus) (UniProt Q61263); experiment: Percent change of compound against Acyl coenzyme A:cholesterol acyltransferase 1 in cell culture assay using murine IC-21 macrophages at 0.1(uM)
[23] = test system: Rattus norvegicus; experiment: In vitro percent decrease in cholesterol activity at 30 mg/kg in acute rat screen; type: functional; conditions: in the assay text read “In vivo” for “In vitro”
Outline: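 Rats received a single gavage dose of 30 mg/kg, suspended in carboxymethylcellulose/Tween-20 in water, followed by one high-fat, high-cholesterol meal. The read-out was inhibition of the overnight rise in plasma total cholesterol, as percent change.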

[24] = test system: Oryctolagus cuniculus; experiment: % change in total cholesterol(TC) versus (T0)- at which drug intervention begins at a dose of 5 mg/kg in chronic cholesterol-fed rabbit model; type: functional; outline: as §1
[25] = test system: Rattus norvegicus; experiment: Change in total cholesterol in Chronic Cholesterol-Fed rat model at dose 30 mg/kg; type: functional; outline: as §4
[26] = test system: Rattus norvegicus; experiment: Percent change in total cholesterol (TC) in cholic acid (0.5%) - cholesterol (1.5% - peanut oil (5.5%) - fed rats at a dose 30 mg/kg; type: functional

Compound | inhibition [8] [%] | Change [9] [%] | inhibition in vivo at 25 mg/kg [10] [%] | IC50 [12] [nM] | Change [14] [%] | Change [15] [%] | Change [16] [%] | Change [19] [%] | inhibition in vivo at 50 mg/kg [20] [%] | other results
CCCCCCCCCCC(C)(C)C(=O)Nc1c(OC)cc(OC)cc1OC [CL-976] | – | – | – | – | – | – | – | – | – | ED50 [1]: 21.8 mg/kg; ED50 [2]: 19 mg/kg; inhibition [3]: 45%; Change [4]: <54%; Change [5]: <28%; Change [6]: 96%; Change [7]: 19%
CCCCCCCCCCCCn1nnc(C(C(=O)Nc2c(OC)cc(OC)cc2OC)c2ccccc2)n1 (stereo not given) | 40 | <71 | 0 | 23 | 83 | <68 | <78 | <63 | 4 | IC50 [11]: 8 nM; Reduction [13]: 79%; ED50 [1]: 0.1 mg/kg; ED50 [2]: 6.4 mg/kg; Change [17]: <38%; Change [18]: <60%; IC50 [21]: 23 nM
CCCCCCCCCCCCn1nnc(C(=O)Nc2c(OC)cc(OC)cc2OC)n1 | – | – | – | 35600 | – | – | – | – | – | Change [22]: 21%
CCCCCCCCCCCCc1nnn(C(C(=O)Nc2c(OC)cc(OC)cc2OC)c2ccccc2)n1 (stereo not given) | 52 | <63 | 0 | 21 | – | – | <68 | <65 | – | Decrease [23]: 65%; Change [24]: <11%
C=CCCCCCCCCCCn1nnc(C(C(=O)Nc2c(OC)cc(OC)cc2OC)c2ccccc2)n1 (stereo not given) | 37 | – | – | 25 | 98 | <58 | – | <63 | 37 | Change [25]: <52%
C=CCCCCCCCCCn1nnc(C(C(=O)Nc2c(OC)cc(OC)cc2OC)c2ccccc2)n1 (stereo not given) | 54 | – | – | 54 | 102 | <77 | – | <56 | 26 | Change [25]: <72%
CCCCCCCCCCCCn1nnc(C(C)C(=O)Nc2c(OC)cc(OC)cc2OC)n1 (stereo not given) | 49 | – | – | 31 | – | – | – | – | – | Change [26]: <55%
CCCCCCCCCCCCc1nnn(C(C(=O)Nc2c(C(C)C)cccc2C(C)C)c2ccccc2)n1 (stereo not given) | 67 | <55 | 91 | 15 | 50 | – | <68 | <77 | – | Decrease [23]: 77%; Change [17]: <20%; Change [24]: 18%
